HSP90 refold inh: inhibitors of HSP90 luciferase refolding in rabbit reticulocyte lysate. luciferase refolding luminescence, 3 h. inhibition, % at 5.6 µM. 290,000 compounds, 0.91% hits;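 active = inhibition above the screen-wide mean plus 3 SD, computed separately per campaign, cut at about 16% in these data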;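 note: 0% = DMSO wells and 100% = 60 µM geldanamycin wells; inhibitors lower the luminescence because luciferase stays unfolded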
SENP6 block: blocks the human protease SENP6 | inhibition, % at 10 µM | 330,000 compounds, 1.8% hits | AID 2599 | Recombinant SENP6 catalytic domain, aminoluciferin luminescence | Q9GZR1;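 active = inhibition above about 50% at the single tested dose, limit read from the data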;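 note: plate controls were DMSO wells with enzyme for no effect and DMSO wells lacking enzyme for full effect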
SENP7 inh: blocks the human protease SENP7. 330,000 compounds, 1.5% hits. Q9BQF6. inhibition, % at 5 µM. recombinant SENP7, Z-RLRGG-aminoluciferin luminescence, 40 min;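 active = inhibition above about 50% at the single test dose, limit read from the data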;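 note: plate controls were DMSO with enzyme for no effect and no enzyme buffer wells for full effect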
SENP1 inh: SENP1 (human) catalytic domain inhibition; Q9P0U3; recombinant SENP1 catalytic domain, CyPet-SUMO1-YPet FRET cleavage; inhibition, % at 10 µM; 360,000 compounds, 0.21% hits;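 active = inhibition at least 30% at 10 µM, raw YFP signal under a set limit, fluorescence ratio 0.5 to 1.5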;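 note: 0% = enzyme with DMSO and 100% = no enzyme wells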
Target sequence (Q9P0U3 419-644 limits assumed): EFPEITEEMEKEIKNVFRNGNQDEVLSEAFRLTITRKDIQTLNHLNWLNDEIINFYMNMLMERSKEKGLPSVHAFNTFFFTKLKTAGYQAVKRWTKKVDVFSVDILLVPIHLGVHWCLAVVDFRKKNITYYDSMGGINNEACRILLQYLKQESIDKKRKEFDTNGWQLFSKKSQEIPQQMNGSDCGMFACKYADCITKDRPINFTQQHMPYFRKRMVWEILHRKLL
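Controls: no-enzyme wells low, DMSO-plus-enzyme wells high control. Test system: human recombinant His6-tagged SENP1 catalytic domain enzyme. Reagent: SFCypet-SUMO1-SFYpet FRET protein substrate, 25 nM final. Doses: one dose per compound, 10 µM, 0.5% DMSO. Detection: FRET, CFP and YFP emission. Timing: 50 min reaction at room temperature.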
SENP8 block-1: blocks human SENP8 cleavage of Nedd8 substrate; recombinant SENP8, Nedd8 substrate fluorescence; 360,000 compounds, 0.64% hits; AID 602440; Q96LD8; inhibition, % at 20 µM; in the data active = inhibition mostly above about 40%, no sharp cut-off; inactive = mostly below about 27%
Target sequence (Q96LD8 whole entry, looked up): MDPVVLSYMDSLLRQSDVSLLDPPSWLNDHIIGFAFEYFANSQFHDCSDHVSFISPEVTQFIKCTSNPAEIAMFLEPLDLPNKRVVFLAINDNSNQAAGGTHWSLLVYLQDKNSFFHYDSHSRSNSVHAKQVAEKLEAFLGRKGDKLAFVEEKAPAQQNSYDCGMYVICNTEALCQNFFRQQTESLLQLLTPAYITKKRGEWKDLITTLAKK
SENP8 block-2: SENP8 protease inhibition | Q96LD8 | purified SENP8, Z-RLRGG-aminoluciferin cleavage, luminescence | inhibition, % at 10 µM | 330,000 compounds, 1.2% hits; in the data active = inhibition above about 50%
SENP8 inh conf: SENP8 (human) inhibition, single concentration confirmation | shares compounds with SENP8 block-1 | purified SENP8, Nedd8-AMC/pro-Nedd8 cleavage fluorescence, 30 min | inhibition, % at 25 µM | 1,400 compounds, 15% hits | AID 624319; in the data active = inhibition mostly above about 39%, no sharp cut-off; inactive = mostly below about 34%
* = called active by the depositor; x = no result shown. Compounds with a hit are over-represented: about 2.9% of the library has one in this group of screens.

SMILES	HSP90 refold inh	SENP6 block	SENP7 inh	SENP1 inh	SENP8 block-1	SENP8 block-2	SENP8 inh conf
Cc1ccc(-n2nc3c(=O)n(CC(=O)NC4CCCCCC4)nc(C)c3c2C)cc1	6	20	2	1	8	4	x
CCc1ccccc1N1C(=O)C2CC=CCC2C1=O (stereo not drawn)	1	-11	0	8	18	-9	x
CC1CN(c2ccc([N+](=O)[O-])c(NCCOc3ccc(Cl)cc3)c2)CC(C)N1 (stereo not drawn)	2	2	-1	2	46*	-6	16
CCCCCc1nnc(NC(=O)C2=COCCO2)s1	x	7	4	1	6	-18	x
COc1ccc(CN2CCCCC2C(=O)Nc2ccc(OC)c(OC)c2)cc1OC (stereo not drawn)	-2	4	1	0	10	-8	x
COc1cc2c(cc1OC)C(=O)N(C)CC2	-1	3	5	2	42*	-1	3
CC(C)c1cc(C(=O)OCC(=O)NC(=O)NCc2ccco2)c(O)c(C(C)C)c1	-1	-15	-8	-1	-40	-11	x
CCN1C(=O)[C@@H]2[C@@H](c3ccc(-c4ccc(C(C)=O)cc4)c(OC)c3)N3CCC[C@@]3(C(=O)OC)[C@@H]2C1=O	x	-5	-10	0	-99	-4	x
O=C(CN(Cc1ccc(F)cc1)C(=O)CCC(=O)Nc1ccccn1)NCCc1ccccc1	-5	-20	9	9	12	-4	x
Cc1ccc(S(=O)(=O)NC(=O)C2(C)CCN2C(=O)Cc2ccc(Cl)cc2Cl)cc1 (stereo not drawn)	x	x	x	0	9	x	x
Cc1ccc(C)c(NC(=S)/C(=C(\[O-])c2ccc(Cl)s2)[n+]2ccccc2)c1	1	38	-1	-6	69*	-2	41
C#CCOCCOCCOCCNc1nc(N2CCN(C(=O)[C@H](Cc3ccc(O)cc3)n3cc([C@@H](N)C(C)CC)nn3)CC2)nc(N2CCN(C(=O)[C@H](Cc3cc4ccccc4[nH]3)n3cc([C@@H](N)C(C)CC)nn3)CC2)n1 (stereo partly drawn)	11	0	-10	-20	-7	-6	x
Nc1nc(-c2cc(O)ccc2[N+](=O)[O-])cc(-c2ccccc2)c1[N+](=O)[O-]	2	29	14	-26	-320	8	x
Cc1cc2c(NC(=O)CC(C)(C)CC(=O)O)cccc2nn1	-3	10	9	4	44*	5	6
O=C(O)c1ccccc1/C=N/NC(=S)NC1CCCCC1	6	2	7	1	46*	8	1
NC(=NC1CCCCC1)c1ccc([N+](=O)[O-])cc1	0	-7	3	1	42*	8	5
O=Nc1c(-c2ccccc2)[nH]n(-c2ccccc2)c1=O	8	-19	12	7	47*	-16	13
O=C(Cn1nc(Cc2ccncc2)c2ccccc2c1=O)N1CCc2ccccc2C1	1	31	10	-3	84*	12	94*
Cc1ccc(C(C#N)c2ccc3c(C(F)(F)F)cc(C(F)(F)F)nc3n2)cc1 (stereo not drawn)	0	-22	-3	-6	43*	6	11
O=S(=O)(c1ccc(S(=O)(=O)N2CCC(O)CC2)cc1)N1CCCC1	-4	-11	-3	-1	8	4	x
COC(=O)Cc1c(C)[nH]n(-c2cc(Cl)cc(Cl)c2)c1=O	1	17	13	1	59*	0	12
COc1ccccc1NS(=O)(=O)c1cccc(NS(=O)(=O)c2cc(C(=O)O)ccc2Cl)c1	x	x	x	2	17	x	x
COc1ccc(C2CC3(CC(C)(C)NC(SC)=N3)Oc3cc(O)cc(C)c32)cc1 (stereo not drawn)	-1	6	4	0	44*	-10	9
O=C(CNc1ccc2c(c1)OCO2)N/N=C\c1cn(Cc2ccccc2)c2ccccc12	6	-5	12	8	44*	0	3
CC(C)NC(=O)c1ccc(CN2CCc3ccccc3C2)cc1	-2	-8	2	-2	44*	8	7
COc1ccc(S(=O)(=O)N2CCN(CC(=O)NCCc3cccs3)CC2)cc1	x	14	-1	1	-2	-15	x
O=C(CNC(=O)c1cc(Cl)cc([N+](=O)[O-])c1)NC1CC1	x	-15	-9	-2	15	-19	x
CCc1ccc(-c2cc(C)no2)cc1S(=O)(=O)N1CCOc2ccc(C)cc21	3	-20	5	2	22	-9	x

Compound activity (PubChem)
